≈ marks a conversion by molar mass, not a printed value. Where “and” joins values, the source holds several entries; their conditions need not be identical. Identical values can stand only once. Like-named read-outs stand apart in the source and are kept apart here.
Key:
Assay type in all cases: cell-based, Human
TK6 cells [1] = experiment: Generation of reactive oxygen species; details: for level of ROS generated: DEHP 234μM, MEHP 196μM (IC50's), cisplatin 13uM
[2] = test system: caspases 3 and 7 in TK6 cells; experiment: Activation of caspases 3 and 7
TK6 cells [3] = details: DEHP 234μM, MEHP 196μM (IC50's), valinomycin 11 uM
TK6 cells [4] = experiment: Cell viability / IC50 by trypan blue exclusion; details: for IC50 (cell viability): same value expressed in mg/L
Method in brief: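 TK6 lymphoblasts were grown in RPMI 1640 with 10% FBS at 37°C, 5% CO2, and subcultured at 1×10^6 cells per 3.5 mL to keep exponential growth. Cells were exposed for 24, 48 or 72 h to test compound at 10–500 μM ([…]). Viability was counted by trypan blue exclusion on an automated cell counter, and the 50% inhibitory concentration was read from the viability curves.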

[5] = 24 hours exposure, DEHP and MEHP at IC50's, staurosporine 1 uM
[6] = 48 hours exposure, DEHP 234μM, MEHP 196μM (IC50's), staurosporine 1μM
[7] = read-out: IC50 (cell viability), 24 hours of exposure
[8] = read-out: IC50 (cell viability), 48 hours of exposure
[9] = read-out: IC50 (cell viability), 72 hours of exposure

Structure (SMILES) | level of ROS generated (TK6 cells [1]; 24 hours exposure) [FSU] | level of ROS generated (TK6 cells [1]; 48 hours exposure) [FSU] | caspases 3 and 7 activation [2, 5] [FSU] | caspases 3 and 7 activation [2, 6] [FSU] | mitochondrial membrane permeability (TK6 cells [3]; 24 hours exposure) [FSU] | mitochondrial membrane permeability (TK6 cells [3]; 48 hours exposure) [FSU] | IC50 (cell viability) (TK6 cells [4]; 48 hours of exposure) [µg/mL] | IC50 (cell viability) (TK6 cells [4]; 72 hours of exposure) [µg/mL] | IC50 (TK6 cells [4]; [7]) | IC50 (TK6 cells [4]; [8]) [µM] | IC50 (TK6 cells [4]; [9]) [µM] | ROS production relative to the parent DEHP (TK6 cells [1]; comparison among phthalates at IC50 doses)
N.N.[Cl][Pt][Cl] [Cisplatin, cis-diammineplatinum (II) dichloride, reference compound] | 1348.85 | 1575.35 |  |  |  |  |  |  |  |  |  | 
CCCCC(CC)COC(=O)c1ccccc1C(=O)OCC(CC)CCCC (centres unmarked) [DEHP, diethylhexyl phthalate] | 458.54 | 793.27 | 122.13 | 1406.94 | 1100.85 | 2505.58 | 91.4 (≈ 234 µM) | 39.06 (≈ 100 µM) | ~250 µM and 250 µM | 234 | 100 | 
CCCCC(CC)COC(=O)c1ccccc1C(=O)O (centres unmarked) [MEHP, monoethylhexyl phthalate] | 816.53 | 1518.75 | 292.80 | 1209.72 | 1630.94 | 2210.09 | 54.55 (≈ 196 µM) | 22.27 (≈ 80 µM) | 250 µM | 196 | 80 | twice as much
CN[C@@H]1C[C@H]2O[C@@](C)([C@@H]1OC)n1c3ccccc3c3c4c(c5c6ccccc6n2c5c31)C(=O)NC4 [Staurosporine, reference compound] |  |  | 1390.92 | 1322.55 |  |  |  |  |  |  |  | 
CC(C)[C@@H]1NC(=O)[C@H](C)OC(=O)[C@@H](C(C)C)NC(=O)[C@@H](C(C)C)OC(=O)[C@H](C(C)C)NC(=O)[C@H](C)OC(=O)[C@@H](C(C)C)NC(=O)[C@@H](C(C)C)OC(=O)[C@H](C(C)C)NC(=O)[C@H](C)OC(=O)[C@@H](C(C)C)NC(=O)[C@@H](C(C)C)OC1=O [valinomycin, Valinomycin, reference compound] |  |  |  |  | 1079.18 | 2327.65 |  |  |  |  |  | 
